Screening data: PubChem, several laboratories
MT stabilize HCS: microtubule stabilizers in HeLa cells | HeLa tubulin immunostaining HCS, 24 h; share of cells brighter than vehicle mean+2SD | % tubulin-high responders, % at 10 µM | 200,000 compounds, 0.83% hits;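 active means plate Z-score above 3 for both tubulin-high and condensed-nucleus cell shares, with cell loss under 80%, at 10 µM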;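 further: anti alpha tubulin signal scored within the nucleus-defined area of each cell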
WT yeast gro inh: growth inhibition of WT yeast, mitochondrial fusion screen | 190,000 compounds, 2.1% hits | inhibition, % at 10 µM | AID 1362 | mitochondrial fusion phenotypic screen, WT strain; in the data active means inhibition above about 58%; tested in S. cerevisiae
b-catenin transl: alters nuclear translocation of beta-catenin in HeLa cells; 190,000 compounds, 0.3% hits; immunofluorescence imaging; nuclear translocation activity, % at 5 µM;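 active means nuclear translocation activity above 50% at 5 µM, with a well cell count of 50 or more; inconclusive means wells under 50 cells across six images, flagged as toxic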;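 further: per-cell ratio of nuclear to cytoplasmic median beta-catenin stain intensity; plate controls were DMSO negative control for no effect and GSK-3 inhibitor IX positive control for full effect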
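Read-out: Nuclear/cytoplasmic beta-catenin signal ratio, % activation | Assay system: Human HeLa cell line | Times: 24 h compound exposure at 37°C, 5% CO2 | Signal: Fluorescence imaging of beta-catenin antibody stain plus DAPI | Dosing: 5 µM primary, 0.02–20 µM confirmation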
Cl transport mod: KCC2 (human) Cl- transport modulation | Q9H2X9 | KCC2 cells, thallium flux FluoZin-2 fluorescence | AID 1456 | B-score of Tl+ flux slope (higher = more flux/activation; lower = inhibition) at 10 µM | 190,000 compounds, 2.2% hits;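 active means thallium flux slope and its plate-corrected score both differing from the plate sample mean at a set confidence after two filtering rounds, in either direction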;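 further: slope of fluorescence scaled to starting intensity during 10 to 20 s after thallium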
Target sequence (Q9H2X9 whole entry, looked up): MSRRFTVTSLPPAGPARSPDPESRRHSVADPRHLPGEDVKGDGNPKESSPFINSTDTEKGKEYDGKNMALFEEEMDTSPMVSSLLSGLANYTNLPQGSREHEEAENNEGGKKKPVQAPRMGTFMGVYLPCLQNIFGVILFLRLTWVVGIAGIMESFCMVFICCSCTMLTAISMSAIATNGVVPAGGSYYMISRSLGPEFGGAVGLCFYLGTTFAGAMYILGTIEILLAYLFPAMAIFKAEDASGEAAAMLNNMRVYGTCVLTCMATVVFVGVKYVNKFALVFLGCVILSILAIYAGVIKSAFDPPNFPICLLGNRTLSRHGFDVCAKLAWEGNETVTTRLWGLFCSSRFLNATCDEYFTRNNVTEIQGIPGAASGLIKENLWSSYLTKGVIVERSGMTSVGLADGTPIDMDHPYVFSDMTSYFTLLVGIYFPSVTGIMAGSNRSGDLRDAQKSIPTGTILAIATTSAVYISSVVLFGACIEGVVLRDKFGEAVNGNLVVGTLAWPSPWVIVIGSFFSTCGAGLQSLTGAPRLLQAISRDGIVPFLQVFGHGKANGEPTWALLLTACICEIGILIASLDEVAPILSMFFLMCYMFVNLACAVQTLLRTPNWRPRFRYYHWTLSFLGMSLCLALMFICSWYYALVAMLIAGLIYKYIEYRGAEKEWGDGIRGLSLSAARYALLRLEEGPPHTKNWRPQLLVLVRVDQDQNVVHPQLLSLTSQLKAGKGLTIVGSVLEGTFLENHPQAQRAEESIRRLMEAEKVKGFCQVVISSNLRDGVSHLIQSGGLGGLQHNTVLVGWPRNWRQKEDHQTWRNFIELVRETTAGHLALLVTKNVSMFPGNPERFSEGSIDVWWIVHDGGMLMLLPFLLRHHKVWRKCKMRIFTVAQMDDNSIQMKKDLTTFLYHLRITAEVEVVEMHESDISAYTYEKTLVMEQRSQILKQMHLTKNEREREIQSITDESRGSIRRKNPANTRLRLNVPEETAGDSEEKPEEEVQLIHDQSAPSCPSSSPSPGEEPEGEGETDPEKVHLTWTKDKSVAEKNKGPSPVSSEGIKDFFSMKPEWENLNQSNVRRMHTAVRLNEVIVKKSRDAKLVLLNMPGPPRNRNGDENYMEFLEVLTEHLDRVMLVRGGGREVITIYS
Pf gametocyte: kills late stage P. falciparum gametocytes. P. falciparum stage V gametocytes, ATP luminescence, 24 h. inhibition, % at 10.9 µM. 150,000 compounds, 0.065% hits;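 active means inhibition above the mean plus 3 SD of compounds within the control limits, set per campaign, cut at about 38% in these data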;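 further: 0% = DMSO wells and 100% = medium only without gametocytes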
KCC2 secondary: confirmation of human KCC2 transport modulators | normalised thallium flux (F/F0 slope) at 10 µM | shares compounds with Cl transport mod | HEK293-KCC2, thallium flux, FluoZin2 fluorescence; stronger effect = higher value | 3,700 compounds, 15% hits;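 active means thallium flux slope above the same plate's solvent-only control mean plus 3 SD; inconclusive means the two replicate wells disagree; inactive means no significant difference from solvent-only control wells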
KCC2 bumet counter: thallium flux persisting under bumetanide in KCC2 cells, counter-screen secondary assay. shares compounds with Cl transport mod. HEK293-KCC2 + bumetanide/ouabain, thallium flux FluoZin2; stronger effect = higher value. normalized thallium flux at 10 µM. 3,700 compounds, 49% hits;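 active means thallium entry rate above the same plate's blocked-transporter control wells by more than 3 SD; inconclusive means the two repeat wells disagree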;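 further: raw slope of fluorescence over initial fluorescence between 10 and 20 s after thallium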
KCC2 secondary2: KCC2 (human) modulation, second secondary assay. shares compounds with Cl transport mod. HEK293-KCC2, thallium flux FluoZin2 fluorescence; actives lie on both sides; F/F0 rise rate, 10–20 s post-thallium. normalized thallium flux at 10 µM. 3,700 compounds, 23% hits. AID 1715;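 active means thallium flux slope more than 3 SD above or below the plate's solvent-only control mean, mostly below; inconclusive means the two repeat wells disagreed; inactive means no significant shift from solvent-only controls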;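 further: raw slope with 0.1% DMSO as baseline and bumetanide as block control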
HEK counter1: parental HEK flux effect, counter-screen; shares compounds with Cl transport mod; HEK293 parental cells, thallium flux FluoZin2, ouabain; baseline-ratio fluorescence slope, 10–20 s after thallium; thallium flux rate (normalised fluorescence) at 10 µM; 3,700 compounds, 46% hits;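 active means thallium flux rate significantly above the same plate's solvent-only control wells, beyond their mean plus 3 SD; inconclusive means the two replicate wells gave conflicting results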
KCC2 retest ouab: KCC2 (human) modulation, ouabain retest; 3,700 compounds, 48% hits; raw Tl+ flux slope (below DMSO = inhibition, above = activation) at 10 µM; shares compounds with Cl transport mod; HEK293-KCC2, thallium flux FluoZin2 fluorescence; bidirectional: low = inhibitor, high = activator;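 active means thallium flux slope beyond 3 SD from same-plate DMSO control mean in most replicates, usually higher, sometimes lower; inconclusive means repeat tests gave conflicting results; inactive means no significant difference from controls in most replicates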;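 further: slope of initial-normalized fluorescence between seconds 10 and 20 after thallium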
HEK counter2: counter-screen for KCC2 modulators: effect in parental HEK293 cells | shares compounds with Cl transport mod | thallium flux FluoZin-2 fluorescence slope | thallium flux slope at 10 µM | 3,700 compounds, 33% hits | AID 1718;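 active means thallium flux slope above the same plate's solvent-control mean plus 3 SD in both duplicate wells; inconclusive means duplicate wells that disagreed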;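 further: run without ouabain in cells lacking the KCC2 cotransporter; slope of fluorescence scaled to its starting value between 10 and 20 s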
The depositor's hits bear a star; ? = inconclusive; . = not tested or not shown. Only some compounds are listed: those with a hit (about 4% of all), similar ones and a draw of the others.

SMILES | MT stabilize HCS | WT yeast gro inh | b-catenin transl | Cl transport mod | Pf gametocyte | KCC2 secondary | KCC2 bumet counter | KCC2 secondary2 | HEK counter1 | KCC2 retest ouab | HEK counter2
O=C(NC(=S)N1CCCCC1)c1cccs1 | 2 | -3 | -1 | 0.56 | . | . | . | . | . | . | .
CCCc1nc2c(o1)CC(CC(C)SCC)CC2=O (stereo not given) | 2 | 32 | -10 | 4.9* | 16 | 0.0062 | 0.0046 | ? | 0.007 | 0.018 | 0.0092
N#C/C(=C(/O)c1ccc(F)cc1)c1nc2ccccc2s1 | 3 | 6 | 0 | -4.8* | -11 | 0.0073 | 0.0058 | 0.032 | 0.0059* | 0.016* | 0.0096
N#CC1=C(N)C2=CCCC[C@H]2[C@H](c2ccccc2)C1(C#N)C#N | 4 | 12 | -1 | -1.1 | 0 | . | . | . | . | . | .
CCOc1ccc2c(c1)c(N=NC(=N)N)c(O)n2C | 8 | -1 | 5 | 0.27 | 3 | . | . | . | . | . | .
O=C(NC12CC3CC(CC(C3)C1)C2)c1ccc([N+](=O)[O-])o1 | . | . | . | . | 9 | . | . | . | . | . | .
NC(=O)c1ccccc1NC(=O)Nc1cccc2ccccc12 | 1 | -18 | -1 | -4.1* | -10 | ? | 0.0063 | 0.029 | 0.006 | 0.019 | 0.0095
O=C(CSc1nnnn1-c1ccccc1)Nc1nsc(-c2ccccc2)n1 | 5 | 10 | -1 | -6.3* | 9 | 0.017 | 0.0049 | 0.024* | 0.0076 | 0.014 | 0.01
Oc1csc(Cc2nc(-c3ccc4ccccc4c3)cs2)n1 | 3 | 77 | -1 | . | . | 0.016 | ? | 0.027 | 0.0073 | 0.016 | 0.01
C#CCOCCOCCOCCNc1nc(N2CCN(C(=O)[C@H]([C@@H](C)CC)n3cc([C@@H](N)CO)nn3)CC2)nc(N2CCN(C(=O)[C@H](Cc3cc4ccccc4[nH]3)n3cc([C@@H](N)Cc4ccc(O)cc4)nn3)CC2)n1 | . | . | 4 | 0.87 | . | . | . | . | . | . | .
C=C(C)CNC(=S)N/N=C(\C)c1ccc(OC)cc1 | 5 | 41 | 0 | 3.4 | 2 | . | . | . | . | . | .
NC(=O)NNc1ncc(C(F)(F)F)cc1Cl | 2 | -2 | -2 | 1.5 | 9 | . | . | . | . | . | .
O=C(Nc1cc(S(=O)(=O)N2CCCCC2)ccc1Cl)c1ccccc1NS(=O)(=O)c1ccc(F)cc1 | 6 | 72* | 0 | -4.8* | 4 | 0.0083 | 0.0065 | ? | 0.0056 | ? | 0.0091
O=C(COc1ccc([N+](=O)[O-])cc1)Nc1nnc(-c2cccnc2)s1 | . | . | -2 | -0.79 | -8 | . | . | . | . | . | .
O=C(/C=N/NC(=O)c1ccc(Cl)cc1Cl)c1ccccc1 | . | . | -1 | 91* | 9 | 0.0062 | 0.1* | 0.062* | 0.048* | 0.076* | 0.039*
O=C(N/N=C/c1ccc(Br)o1)c1cc([N+](=O)[O-])cc([N+](=O)[O-])c1 | 5 | -2 | -1 | 12* | -3 | ? | 0.024* | 0.028 | 0.0098* | 0.026* | ?
C=CCn1c(SCC(C)=O)nc2scc(-c3ccc(C)o3)c2c1=O | . | . | . | . | 0 | . | . | . | . | . | .
C=CCn1c(-c2cc3cccc(OC)c3o2)n[nH]c1=S | 4 | 17 | -2 | 3.7* | -2 | 0.0051 | 0.014* | 0.032 | 0.013* | ? | 0.016*
O=C(NCCc1ccccc1)C(=O)NCC1CCNCC1 | 1 | -10 | 0 | 0.21 | . | . | . | . | . | . | .
CCOc1ccc(NC(=S)NC(=O)c2c(Cl)cnn2CC)c([N+](=O)[O-])c1 | 3 | 12 | -3 | 19* | 10 | 0.018* | 0.056* | 0.034 | 0.029* | 0.044* | 0.014*
O=C(CN1CCN(c2ccc(C(F)(F)F)cn2)CC1)NCc1ccc2c(c1)OCO2 | . | . | -2 | 0.65 | 9 | . | . | . | . | . | .
FC(F)(F)c1cc(C(F)(F)F)c2ccc(N3CCN(c4ccc(Cl)cc4)CC3)nc2n1 | 3 | 12 | 1 | -0.31 | -11 | . | . | . | . | . | .
CCOC(=O)Cn1nnnc1C(C(C)C)N(Cc1cccs1)Cc1cc2cc(C)ccc2[nH]c1=O (stereo not given) | 2 | 19 | -1 | . | 2 | 0.0062 | 0.0045 | 0.028 | 0.0075 | 0.019 | 0.011
Clc1ccccc1CSC1=NCCCN1 | 2 | -11 | 3 | . | . | 0.0075 | 0.0047 | 0.031 | 0.008 | 0.02 | 0.011
O=C(Cn1cnc2c(nnn2Cc2ccccc2)c1=O)c1ccc(Cl)cc1 | 5 | 12 | -2 | -4.1* | . | 0.01 | ? | ? | 0.008 | 0.018* | 0.011
SMILES | MT stabilize HCS | WT yeast gro inh | b-catenin transl | Cl transport mod | Pf gametocyte | KCC2 secondary | KCC2 bumet counter | KCC2 secondary2 | HEK counter1 | KCC2 retest ouab | HEK counter2
O=C(Nc1nc2c(s1)CN(Cc1ccccc1)CC2)C1CCCC1 | 2 | 5 | . | -3* | . | 0.0082 | 0.0059 | 0.033 | 0.0075 | ? | 0.011
O=c1oc2ccccc2c(Nc2ccc(F)cc2)c1[N+](=O)[O-] | 3 | 7 | 2 | -3.4* | . | 0.0058 | 0.0046 | 0.029 | 0.0063* | 0.017 | ?
COc1ccc2[nH]c(C)cc(=O)c2c1 | 3 | 14 | 1 | -0.0035 | . | . | . | . | . | . | .
CCOC(=O)N1CCN(C(=O)c2ccc3c(=O)n(Cc4ccc(Cl)cc4)c(=S)[nH]c3c2)CC1 | 4 | -2 | 1 | . | 23 | 0.0063 | 0.015* | 0.032 | 0.013* | ? | 0.016*
CCOC(=O)c1ccc(NC(=O)CCOc2ccc(OC)cc2)cc1 | 1 | 8 | . | . | 13 | 0.0058 | 0.0047 | 0.03 | 0.0072 | 0.018 | 0.011
CCN(CC)Cc1c(O)ccc2c(C)c(CC(=O)OC)c(=O)oc12 | 3 | 3 | . | . | 33 | 0.0073 | ? | 0.033 | 0.0077 | 0.019 | 0.012
CC(C)(C)NC(=O)C(=O)NNC(=O)c1cccc(Br)c1 | 3 | 3 | -1 | 33* | 3 | 0.0096* | 0.054* | 0.047* | 0.047* | 0.05* | 0.028*
CC(C)Cn1c(-c2ccc(C#N)cc2)nc2c1c(=O)[nH]c(=O)n2CC(C)C | 2 | 0 | -7 | . | . | 0.01 | 0.0047 | 0.032 | 0.0075 | 0.019 | 0.01
C/C(=N\NC(=O)C1(C)CC1(Br)Br)c1ccc(NC(=O)c2ccc(C)o2)cc1 (stereo not given) | 3 | 2 | -2 | -1 | 19 | . | . | . | . | . | .
COc1ccc(C(=O)N/C(=C\c2ccccc2)C(=O)Nc2ccccc2C(=O)O)cc1 | . | . | . | . | 11 | . | . | . | . | . | .
Cc1ccnc(NS(=O)(=O)c2ccc(NC(=O)c3ccc(Cl)cc3[N+](=O)[O-])cc2)n1 | . | . | . | . | 8 | . | . | . | . | . | .
CCOc1ccc(N(Cc2ccc(OC)cc2)C(=O)c2ccco2)cc1 | 2 | 12 | -2 | -1.8 | -11 | . | . | . | . | . | .
Cc1[nH]c(N=Nc2ccccc2)nc1N=Nc1ccccc1 | . | . | 1 | 76* | 5 | 0.04* | 0.14* | 0.059* | 0.096* | 0.098* | 0.027*
O=C(c1ccc2c(=O)n(C3CCCC3)c(=S)[nH]c2c1)N1CCN(C2CCCCC2)CC1 | 4 | 0 | -1 | 8.3* | -5 | 0.0063 | 0.0098* | 0.029 | 0.015* | 0.021 | 0.013*
